Source: PubChem BioAssay (several laboratories)
FID counter: fluorescent intercalator displacement, NS3 helicase counter-screen | DNA fluorescent intercalator displacement, fluorescence | inhibition, % at 7.9 µM | 290,000 compounds, 0.17% hits; in the data active = inhibition above about 37%;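 note: higher means more ethidium bromide displaced from hairpin DNA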
FGF22 binding: shifts melting point of recombinant human FGF22; Q9HCT0; recombinant FGF22 thermal shift, SYPRO orange fluorescence; percent of sucrose octasulfate shift, DMSO zero; activity (Tm shift, normalised), % at 9.99 µM; 340,000 compounds, 1.5% hits;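 active = mean Tm shift, scaled 0 neutral to 100 positive control, at about 1.3% or above, every replicate too, limit read from the data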
Target sequence (Q9HCT0 whole entry, looked up): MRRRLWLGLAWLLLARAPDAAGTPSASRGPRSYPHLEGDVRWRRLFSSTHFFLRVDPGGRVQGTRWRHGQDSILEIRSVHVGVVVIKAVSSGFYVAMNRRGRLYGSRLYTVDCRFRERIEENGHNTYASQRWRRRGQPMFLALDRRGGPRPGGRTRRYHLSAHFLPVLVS
ZTA counter: ZTA (EBV) inhibition in EBNA-1 counter-screen; P03206; ZTA-DNA binding, fluorescence polarization; inhibition, % at 11 µM; 320,000 compounds, 0.15% hits; in the data active = inhibition above about 33%
Target sequence (P03206 whole entry, looked up): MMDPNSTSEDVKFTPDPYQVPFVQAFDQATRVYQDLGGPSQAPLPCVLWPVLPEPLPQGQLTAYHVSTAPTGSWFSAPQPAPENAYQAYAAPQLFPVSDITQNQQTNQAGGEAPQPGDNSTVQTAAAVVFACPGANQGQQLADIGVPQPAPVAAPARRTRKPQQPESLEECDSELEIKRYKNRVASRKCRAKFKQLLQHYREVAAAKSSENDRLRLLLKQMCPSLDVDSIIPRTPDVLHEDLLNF
HCV NS3 hel inh: HCV NS3 helicase inhibition | inhibition, % at 10.9 µM | 290,000 compounds, 0.56% hits | NS3 helicase DNA unwinding, Cy5 molecular beacon fluorescence;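 active = inhibition above the mean of all tested compounds plus 3 SD, set per campaign, cut at about 35% in these data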
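System: NS3 helicase fragment of HCV / Schedule: 1 h at 25 °C / Control set: DMSO alone as 0% and 110 µM thioflavine S as 100% / Reagent: Cy5/quencher beacon DNA duplex and ATP to start / Technique: Cy5 fluorescence / Replication: singlicate / Evaluation: % inhibition of end-to-start signal ratio versus controls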
NR3A LBD binder: modulators (binders) of human NR3A ligand-binding domain. NR3A LBD differential scanning fluorimetry, Tm shift; 0% = protein alone, 100% = glycine-bound protein. Tm shift relative to glycine control, % at 25 µM. 340,000 compounds, 2.5% hits. AID 1259313;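 active = melting temperature shift of at least 10% of the positive control shift, at one fixed dose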
EBNA-1 inh: blocks EBNA-1 binding to DNA; EBNA-1 DNA binding, fluorescence polarization; inhibition, % at 14.8 µM; 300,000 compounds, 0.34% hits; AID 1950; in the data active = inhibition above about 28%
Numbers stand for hits; - = inactive; . = not tested or not shown. This is a sample that favours compounds with a hit; in the whole collection about 3.6% have one here.

SMILES | FID counter | FGF22 binding | ZTA counter | HCV NS3 hel inh | NR3A LBD binder | EBNA-1 inh
Cc1cc(N2CCN(C)CC2)nc2ccc(NC(=S)N3CCN(c4cccc(Cl)c4)CC3)cc12 | - | - | - | - | - | -
O=S(=O)(Nc1cc(S(=O)(=O)N2CCOCC2)ccc1O)c1ccc2c(c1)OCCCO2 | . | - | - | . | - | .
CCC(=O)N1C[C@@H](C)[C@H](OC)CN(C)C(=O)c2cc(NC(=O)Nc3cccc(F)c3)ccc2OC[C@@H]1C | . | - | . | . | . | .
COc1cccc(-n2cc(C(=O)NCCCOC(C)C)c3ccccc3c2=O)c1 | - | - | - | - | - | -
COc1cccc(-c2ccc3c(c2)[C@@H]2[C@@H](CCN2S(=O)(=O)c2ccc(F)cc2)[C@H](CO)N3C)c1 | . | - | . | . | . | .
COc1ccc(N(C)S(=O)(=O)c2cccc(C(=O)Nc3ccc4c(c3)OCCO4)c2)cc1 | - | 43 | - | - | - | -
Cc1ccc(S(=O)(=O)Oc2ccccc2[N+](=O)[O-])cc1 | . | 43.3 | . | . | - | .
COc1ccc(NC(=O)CSc2nc(N3CCCCC3)nc(N3CCCCC3)n2)cc1 | - | . | - | - | 13 | -
Oc1ccc(C=NNc2nc3ccccc3s2)c(O)c1 | . | . | . | . | 38 | .
CO[C@H](CN(C)C(=O)c1ccc2c(c1)OCO2)[C@H](C)CN([C@H](C)CO)S(=O)(=O)c1ccccc1 | . | - | . | . | . | .
N#Cc1ccc(-c2ccc([C@H]3[C@@H](CO)N4C(=O)CN(C(=O)C5CCCCC5)C[C@@H]34)cc2)cc1 | . | - | . | . | . | .
O=C1CSC(c2ccccc2)N1Nc1nc(N2CCOCC2)nc(N2CCOCC2)n1 (stereo unspecified) | - | 43.4 | - | - | - | -
Cc1ccc2sc(NC(=O)CN3C(=O)CCC3=O)nc2c1C | - | - | - | - | - | -
CCNc1ccccc(-c2ccc3ccccc3n2)c1=O | - | . | - | - | - | -
Cc1ccc(-c2c(C#N)c(N)n(-c3ccc(C)cc3)c(=O)c2C#N)cc1 | - | . | - | - | - | -
O=[N+]([O-])c1ccc(S(=O)(=O)Nc2cccc(-c3ccc(N4CCOCC4)nn3)c2)cc1 | . | - | - | . | 72 | -
c1cncc(CNc2ncnc3ccc(-c4cccnc4)cc23)c1 | . | 45 | . | . | - | .
O=C(/C=C1\SC(=O)N(CC(=O)Nc2ccc(F)cc2)C1=O)Nc1ccc(Cl)cc1 | - | - | - | - | 27 | -
COC(=O)Cc1csc(NC(=O)CSc2nnc3ccccn23)n1 | - | 44.1 | - | - | - | -
C[C@@H]1CN([C@@H](C)CO)C(=O)c2cc(NC(=O)C3CCCCC3)ccc2O[C@H]1CN(C)S(=O)(=O)c1cn(C)cn1 | . | - | . | . | . | .
Cc1ccccc1NC(=O)COC(=O)c1cccnc1 | - | - | - | - | - | -
O=C(NCCc1ccccc1)c1cccc(NC(=O)C2CC2)c1 | . | - | . | . | - | .
COc1cc(NC(=S)N2CCCC(CO)C2)c(OC)cc1Cl (stereo unspecified) | - | 44 | - | - | - | -
Cc1ccc(N2C(=O)C3C4C=CC(CNC(=S)N5CCN(c6ccccn6)CC5)(O4)C3C2=O)cc1 (stereo unspecified) | - | - | - | - | - | -
Cn1cc(/C=C2\SC(=S)N(NC(=O)c3cccc(Cl)c3)C2=O)c2ccccc21 | - | - | . | - | 20 | .
SMILES | FID counter | FGF22 binding | ZTA counter | HCV NS3 hel inh | NR3A LBD binder | EBNA-1 inh
Cc1ccc(S(=O)(=O)Nc2ccc3c(c2)C(=O)N([C@@H](C)CO)C[C@@H](C)[C@H](CN(C)Cc2ccc(C(F)(F)F)cc2)OCCCC[C@@H](C)O3)cc1 | . | - | . | . | . | .
COc1ccc(NC(=O)CSc2nccn2C)cc1S(N)(=O)=O | - | 2.4 | - | - | - | -
CCCC(=O)Nc1ccc2c(c1)OC[C@@H](C)N(Cc1cccc(F)c1)C[C@H](C)[C@H](OC)CN(C)C2=O | . | - | . | . | . | .
Cc1cc(C)n(-c2nc3ccccc3s2)n1 | - | - | - | - | - | -
Cc1ccc(S(=O)(=O)N(C)c2ccc(C)c([N+](=O)[O-])c2)cc1 | - | 43 | - | - | - | -
CCN(C(=O)COC(=O)c1c(-c2ccccc2)noc1C)c1c(N)n(Cc2ccccc2)c(=O)[nH]c1=O | - | - | - | - | 15 | -
CCC(C)n1c(SCC(=O)Nc2ccccc2C(F)(F)F)nc2ccsc2c1=O (stereo unspecified) | - | . | - | - | - | -
COc1ccc(NC(=O)NNC(=O)COc2ccc3ccccc3c2)cc1OC | - | - | - | - | 16 | -
C#CCOCCOCCOCCNc1nc(N2CCN(C(=O)CCCCCCCCCCNC(=O)[C@H](CCCCN)n3cc(C[C@@H](C)CC)nn3)CC2)nc(N2CCN(C(=O)CCCCCCCCCCNC(=O)[C@H](CCCN=C(N)N)n3cc(C[C@@H](C)CC)nn3)CC2)n1 | . | . | 70.1 | . | - | -
O=C(C[n+]1cc(-c2ccccc2)n2c1CCC2)Nc1nc(-c2ccccc2)cs1 | 38 | . | - | - | - | -
C[C@@H]1CN([C@@H](C)CO)C(=O)c2cc(NS(=O)(=O)c3ccc(Cl)cc3)ccc2O[C@H]1CN(C)Cc1ccc2c(c1)OCO2 | . | - | . | . | . | .
C[C@@H]1CN([C@H](C)CO)C(=O)c2cc(C#CC3(O)CCCC3)cnc2O[C@@H]1CN(C)C(=O)C1CCC1 | . | - | . | . | . | .
CC(=O)c1sc(NC(=O)c2ccc(C(C)(C)C)cc2)nc1C | - | - | - | - | - | -
CCCCN(CC)CCCNC(=O)c1cc2cc3ccc(C)cc3nc2o1 | - | - | - | - | - | -
CN(C)CC(=O)N[C@@H]1CC[C@H](CCNS(=O)(=O)c2ccccc2)O[C@@H]1CO | . | - | . | . | . | .
Cc1ccc(NC(=O)CCNC(=O)c2ccc([N+](=O)[O-])cc2)cc1S(=O)(=O)N(C)C | - | - | - | - | - | -
COc1ccc2c(Cl)c(C(N)=O)sc2c1 | - | . | - | - | 34 | -
COc1ccc(C(=O)Nc2ccc3c(c2)C(=O)N(C)C[C@@H](OC)[C@@H](C)CN[C@@H](C)CO3)cc1 | . | - | . | . | . | .
CCOc1ccc(Nc2nc(NCC3CCCO3)c3ccccc3n2)cc1 (stereo unspecified) | 38.6 | - | - | - | - | -
CC(=O)Nc1cccc(OCc2cccc([N+](=O)[O-])c2)c1 | . | - | . | . | 17 | .
Cc1ccc(C)c2sc(NC(=O)CN3C(=O)CCC3=O)nc12 | - | 43 | - | - | - | -
